Data from ChEMBL document CHEMBL4024801, “Synthesis and Structure-Activity Relationship (SAR) Studies of Novel Pyrazolopyridine Derivatives as Inhibitors of Enterovirus Replication” (J Med Chem, 2018).

What was measured:
Poliovirus 3 = test: Antiviral activity against Poliovirus 3 infected in human HeLa-RW cells assessed as protection against virus-induced cytopathic effect after 3 to 4 days by crystal violet staining-based spectrophotometric method; assay type: functional, cell-based; settings: Enterovirus C
Procedure, shortened: (§1)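 HeLa-RW cells grown in DMEM with penicillin, streptomycin, glutamine and 10% FBS. They were infected at a low MOI pre-set to give full CPE in 3-4 days. Compound in DMSO was added as serial 2-fold dilutions (7 points), each in triplicate. When control CPE was maximal, cells were fixed with 4% formaldehyde, stained with 0.25% crystal violet and read at OD590. EC50 came from a four-parameter or sigmoidal fit.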

[1] = Selectivity index, ratio of CC50 for monkey LLC-MK2 cells to EC50 for Enterovirus A71; assay type: toxicity; settings: read-out: Ratio CC50/EC50
Procedure, shortened: (§2)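 LLC-MK2 cells in DMEM with 10% FBS were used for both arms. For EC50, cells were infected with EV-A71 at a low MOI giving full CPE in 3–4 days and exposed to 2-fold compound dilutions, in triplicate. For CC50, uninfected cells got 2-fold dilutions for the same period. Both arms were formaldehyde-fixed, crystal violet-stained and read at OD590.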

Enterovirus A71 = test: Antiviral activity against Enterovirus A71 infected in monkey LLC-MK2 cells assessed as protection against virus-induced cytopathic effect after 3 to 4 days by crystal violet staining-based spectrophotometric method; assay type: functional, cell-based; settings: Enterovirus A
Procedure, shortened: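 EV-A71 was tested in LLC-MK2 cells grown in DMEM with 10% FBS, penicillin, streptomycin and glutamine, at a low MOI preset to give full CPE in 3–4 days. Compound was dissolved in DMSO and diluted 2-fold, in triplicate. Cells were fixed with formaldehyde when control CPE was maximal, then stained with crystal violet and read at OD590. EC50 came from a 7-point four-parameter or sigmoidal fit.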

Poliovirus 1 = test: Antiviral activity against Poliovirus 1 infected in human HeLa-RW cells assessed as protection against virus-induced cytopathic effect after 3 to 4 days by crystal violet staining-based spectrophotometric method; assay type: functional, cell-based; settings: Enterovirus C; procedure, shortened: as §1
[2] = Selectivity index, ratio of CC50 for human HeLa-RW cells to EC50 for Coxsackievirus B3; assay type: toxicity; settings: read-out: Ratio CC50/EC50
Procedure, shortened: as §2, with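 “HeLa-RW” for “LLC-MK2”, “CVB3-H3” for “EV-A71”, “triplicate, with a 7-point fit.” for “triplicate.”, “fixed,” for “formaldehyde-fixed,”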

[3] = Cytotoxicity against human HeLa-RW cells after 3 to 4 days by crystal violet staining-based spectrophotometric method; assay type: cell-based
Procedure, shortened: (§3)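 Uninfected cells (HeLa-RW or LLC-MK2, in DMEM with penicillin, streptomycin, glutamine and 10% FBS) were exposed to serial 2-fold compound dilutions for the same period as the CPE assay. They were then fixed with formaldehyde, stained with crystal violet and read by OD590 spectrophotometry to derive CC50. Values are means ± s.d. of 3 experiments, or the average of triplicates in one.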

Coxsackievirus B3 = test: Antiviral activity against Coxsackievirus B3 infected in human HeLa-RW cells assessed as protection against virus-induced cytopathic effect after 3 to 4 days by crystal violet staining-based spectrophotometric method; assay type: functional, cell-based; settings: Enterovirus B; procedure, shortened: as §1
LLC-MK2 = test: Cytotoxicity against monkey LLC-MK2 cells after 3 to 4 days by crystal violet staining-based spectrophotometric method; assay type: cell-based, Macaca mulatta; settings: rhesus monkey; procedure, shortened: as §3
[4] = Selectivity index, ratio of CC50 for human HeLa-RW cells to EC50 for Poliovirus 1; assay type: toxicity; settings: read-out: Ratio CC50/EC50
Procedure, shortened: (§4)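 HeLa-RW cells grown in DMEM with penicillin, streptomycin, glutamine and 10% FBS were infected at a low MOI chosen to give full CPE in 3-4 days. Serial 2-fold compound dilutions from DMSO stocks were tested in triplicate. When control CPE was maximal, cells were formaldehyde-fixed, crystal violet-stained and read at OD590. EC50 came from a 7-point curve. CC50 used uninfected cells over the same period.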

[5] = Selectivity index, ratio of CC50 for human HeLa-RW cells to EC50 for Poliovirus 3; assay type: toxicity; settings: read-out: Ratio CC50/EC50; procedure, shortened: as §4

Compound | EC50 (Poliovirus 3) | selectivity ratio [1] | EC50 (Enterovirus A71) | EC50 (Poliovirus 1) | selectivity ratio [2] | CC50 ([3]; hela-rw) | EC50 (Coxsackievirus B3) | CC50 (LLC-MK2) | selectivity ratio [4] | selectivity ratio [5] | CC50 ([3]; HeLa-RW cells)
CC(C)n1ncc2c(C(=O)Nc3ccc(F)c(S(N)(=O)=O)c3)cc(-c3cccs3)nc21 | > 10 µM | 62.5 | 0.8 µM | > 10 µM | > 182 | > 200 µM | 1.1 µM | 50 µM |  |  | 
CC(C)n1ncc2c(NC(=O)c3ccc(F)cc3)cc(-c3cccs3)nc21 | > 10 µM | 12.5 | 4 µM | > 10 µM | 2.6 | 12 µM | 4.7 µM | 50 µM |  |  | 
CC(C)n1ncc2c(C(=O)Nc3cccc(F)c3)cc(-c3cccs3)nc21 | > 25 µM | > 83.3 | 2.4 µM | > 25 µM | > 250 | > 200 µM | 0.8 µM | > 200 µM |  |  | 
CC(C)n1ncc2c(C(=O)Nc3cncnc3)cc(-c3cccs3)nc21 | 10 µM | 50 | 0.4 µM | 10 µM | 25.7 | 18 µM | 0.7 µM | 20 µM | 1.8 | 1.8 | 
CC(C)n1ncc2c(C(=O)Nc3cccc(C(N)=O)c3)cc(-c3cccs3)nc21 | 6.3 µM | 31.3 | 0.8 µM | 6.3 µM | 25.7 | 18 µM | 0.7 µM | 25 µM | 2.9 | 2.9 | 
CC(C)n1ncc2c(C(=O)Nc3ccccc3S(N)(=O)=O)cc(-c3cccs3)nc21 | > 25 µM | 10 | 2.5 µM | > 25 µM | 3.8 | 10 µM | 2.6 µM | 25 µM |  |  | 
CC(C)n1ncc2c(C(=O)Nc3cccc(S(=O)(=O)N(C)C)c3)cc(-c3cccs3)nc21 | > 10 µM | > 250 | 0.8 µM | > 10 µM | 12 | 12 µM | 1 µM | > 200 µM |  |  | 
CC(C)n1ccc2c(C(=O)Nc3cccnc3)cc(-c3cccs3)nc21 | > 10 µM | 31.3 | 0.8 µM | > 10 µM | 13.8 | 18 µM | 1.3 µM | 25 µM |  |  | 
CC(C)n1ncc2c(C(=O)Nc3cccnc3)cc(-c3cccs3)nc21 | 10 µM | > 400 | 0.5 µM | 10 µM | 62.5 | 25 µM | 0.4 µM | > 200 µM | 2.5 | 2.5 | 
CC(C)n1ncc2c(C(=O)Nc3ncccn3)cc(-c3cccs3)nc21 | > 10 µM | 150 | 0.5 µM | > 10 µM | 62.5 | 37.5 µM | 0.6 µM | 75 µM |  |  | 
CC(C)n1ccc2c(C(=O)Nc3ccccn3)cc(-c3cccs3)nc21 | > 10 µM | > 167 | 1.2 µM | > 10 µM | 8.5 | 18.8 µM | 2.2 µM | > 200 µM |  |  | 
CC(C)n1ncc2c(C(=O)Nc3ncccn3)cc(-c3ccsc3)nc21 | > 10 µM | 41.7 | 1.2 µM | > 10 µM | 33.3 | 40 µM | 1.2 µM | 50 µM |  |  | 
CC(C)n1ncc2c(C(=O)Nc3cccnc3)cc(-c3ccsc3)nc21 | > 10 µM | 15.4 | 2.4 µM | > 10 µM | 30 | 18 µM | 0.6 µM | 37 µM |  |  | 
CC(C)n1ncc2c(C(=O)Nc3ccccc3F)cc(-c3cccs3)nc21 | 7 µM | 21.7 | 2.3 µM | 7 µM | 8.9 | 12.5 µM | 1.4 µM | 50 µM | 1.8 | 1.8 | 
CC(C)n1ncc2c(C(=O)Nc3ccncn3)cc(-c3cccs3)nc21 | > 10 µM | 100 | 0.5 µM | > 10 µM | 33.3 | 20 µM | 0.6 µM | 50 µM |  |  | 
CC(C)n1ncc2c(C(=O)N3CCc4cccnc43)cc(-c3cccs3)nc21 | > 10 µM | 4 | 12.5 µM | > 10 µM | 4 | 37.5 µM | 9.4 µM | 50 µM |  |  | 
CC(C)n1ncc2c(C(=O)Nc3cccc(S(N)(=O)=O)c3)cc(-c3cccs3)nc21 | 5 µM | 19.2 | 1.3 µM | 5 µM | 167 |  | 1.3 µM | 25 µM | 10 | 10 | 50 to 200 µM
CC(C)n1ncc2c(C(=O)Nc3ccc(F)cn3)cc(-c3cccs3)nc21 | > 10 µM | > 167 | 1.2 µM | > 10 µM | 53.6 | 37.5 µM | 0.7 µM | > 200 µM |  |  | 
CNS(=O)(=O)c1cccc(NC(=O)c2cc(-c3cccs3)nc3c2cnn3C(C)C)c1 | > 10 µM | 35.7 | 0.7 µM | > 10 µM | 24 | 12 µM | 0.5 µM | 25 µM |  |  | 
CC(C)n1ncc2c(C(=O)Nc3c(F)cc(F)cc3F)cc(-c3cccs3)nc21 | > 25 µM | > 66.7 | 3 µM | > 25 µM | > 111 | > 200 µM | 1.8 µM | > 200 µM |  |  | 
CC(C)n1ncc2c(C(=O)Nc3ccc(S(C)(=O)=O)cc3)cc(-c3cccs3)nc21 | > 10 µM | 100 | 0.5 µM | > 10 µM | 200 | 200 µM | 1 µM | 50 µM |  |  | 
CC(C)n1ncc2c(C(=O)Nc3ccccn3)cc(-c3cccs3)nc21 | > 10 µM | > 400 | 0.5 µM | > 10 µM | > 250 | > 200 µM | 0.8 µM | > 200 µM |  |  | 
CC(C)n1ncc2c(C(=O)Nc3ccncc3)cc(-c3cccs3)nc21 | > 10 µM | 15.8 | 0.4 µM | > 10 µM | 10 | 6 µM | 0.6 µM | 6.3 µM |  |  | 
CC(C)n1ncc2c(C(=O)Nc3ccncn3)cc(-c3ccsc3)nc21 | > 10 µM | > 250 | 0.8 µM | > 10 µM | > 167 | > 200 µM | 1.2 µM | > 200 µM |  |  | 
CC(C)n1ncc2c(C(=O)Nc3ccccn3)cc(-c3ccsc3)nc21 | > 10 µM | 31.3 | 0.8 µM | > 10 µM | 15 | 18 µM | 1.2 µM | 25 µM |  |  | 
